The text below walks through data of ChEMBL document CHEMBL1156759, “Identification and optimization of inhibitors of Trypanosomal cysteine proteases: cruzain, rhodesain, and TbCatB” (J Med Chem, 2010).

Calls of active or inactive are those of the source. No cut-off for these calls is given here.

The target in series [1] is T1, Cruzipain (Trypanosoma cruzi, UniProt P25779). Description: Inhibition of Trypanosoma cruzi cruzain after 15 mins. The conditions noted are these: read-out: IC50. In short, it runs like this: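 Cruzain at 1.5 nM final in 100 mM acetate pH 5.5, 5 mM DTT, 0.01% Triton X-100; compounds as serial 2-fold dilutions pin-transferred in DMSO. 15 min room-temperature preincubation, then Z-FR-AMC 2 μM final. Kinetic fluorescence read at ex 340/em 450 nm. Percent inhibition from the first 60 s signal change versus no-enzyme and uninhibited controls (48 wells each).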
T1 sequence (P25779 whole entry): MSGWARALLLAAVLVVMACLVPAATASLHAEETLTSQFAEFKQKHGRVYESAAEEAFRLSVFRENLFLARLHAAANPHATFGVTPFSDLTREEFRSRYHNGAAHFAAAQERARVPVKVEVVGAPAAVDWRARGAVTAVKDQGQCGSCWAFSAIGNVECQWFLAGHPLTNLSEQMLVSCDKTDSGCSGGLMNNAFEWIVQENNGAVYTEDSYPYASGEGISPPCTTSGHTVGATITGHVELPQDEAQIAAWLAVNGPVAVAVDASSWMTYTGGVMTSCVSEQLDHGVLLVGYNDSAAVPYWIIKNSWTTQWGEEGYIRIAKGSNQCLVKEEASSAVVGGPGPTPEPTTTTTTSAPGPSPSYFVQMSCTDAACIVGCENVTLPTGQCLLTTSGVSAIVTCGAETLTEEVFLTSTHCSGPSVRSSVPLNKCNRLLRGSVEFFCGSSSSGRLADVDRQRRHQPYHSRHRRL

The next series has as its target Caspase-6 (Homo sapiens, UniProt P55212). Description: Inhibition of human Caspase 6. In short, it runs like this: (§1)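 Profiling panel run externally as 10-dose, 3-fold serial dilutions of compound. Protease activity followed as a time course of fluorescence increase from a fluorescently labeled peptide substrate. The initial linear slope (signal/min) was analysed.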

The next series has as its target Caspase-14 (Homo sapiens, UniProt P31944). Description: Inhibition of human Caspase 14. In short, it runs like this:
as §1

A further series concerns the target T2, Pro-cathepsin H (Homo sapiens, UniProt P09668).
T2 sequence (P09668 whole entry): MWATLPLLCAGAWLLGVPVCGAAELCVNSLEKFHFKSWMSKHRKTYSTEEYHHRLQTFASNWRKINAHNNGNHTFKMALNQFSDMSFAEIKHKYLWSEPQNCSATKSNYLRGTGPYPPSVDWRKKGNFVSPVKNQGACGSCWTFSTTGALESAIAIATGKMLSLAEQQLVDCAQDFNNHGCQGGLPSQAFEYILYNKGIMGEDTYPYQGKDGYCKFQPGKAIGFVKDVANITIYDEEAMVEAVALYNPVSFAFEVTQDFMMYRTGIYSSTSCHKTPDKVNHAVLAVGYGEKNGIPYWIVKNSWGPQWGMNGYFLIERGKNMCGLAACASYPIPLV
Description: Inhibition of human Cathepsin H. In short, it runs like this: as §1

Another series deals with T3, Cathepsin K (Homo sapiens, UniProt P43235).
T3 sequence (P43235 whole entry): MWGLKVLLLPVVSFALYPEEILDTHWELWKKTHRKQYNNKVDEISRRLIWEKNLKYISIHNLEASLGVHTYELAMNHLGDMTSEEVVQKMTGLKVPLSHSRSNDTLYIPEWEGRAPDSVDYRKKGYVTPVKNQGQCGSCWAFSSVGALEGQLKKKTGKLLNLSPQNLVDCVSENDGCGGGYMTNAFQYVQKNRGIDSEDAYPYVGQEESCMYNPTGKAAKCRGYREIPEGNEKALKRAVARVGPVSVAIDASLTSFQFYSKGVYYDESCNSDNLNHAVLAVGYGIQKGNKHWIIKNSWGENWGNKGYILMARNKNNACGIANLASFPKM
Description: Inhibition of human Cathepsin K/O2. In short, it runs like this: as §1

For the next series, the target named is Procathepsin L (Homo sapiens, UniProt P07711). Description: Inhibition of human Cathepsin L. In short, it runs like this:
as §1

For another series, the target named is Cathepsin S (Homo sapiens, UniProt P25774). Description: Inhibition of human Cathepsin S. In short, it runs like this:
as §1

A further series addresses T4, Cathepsin L2 (Homo sapiens, UniProt O60911).
T4 sequence (O60911 whole entry): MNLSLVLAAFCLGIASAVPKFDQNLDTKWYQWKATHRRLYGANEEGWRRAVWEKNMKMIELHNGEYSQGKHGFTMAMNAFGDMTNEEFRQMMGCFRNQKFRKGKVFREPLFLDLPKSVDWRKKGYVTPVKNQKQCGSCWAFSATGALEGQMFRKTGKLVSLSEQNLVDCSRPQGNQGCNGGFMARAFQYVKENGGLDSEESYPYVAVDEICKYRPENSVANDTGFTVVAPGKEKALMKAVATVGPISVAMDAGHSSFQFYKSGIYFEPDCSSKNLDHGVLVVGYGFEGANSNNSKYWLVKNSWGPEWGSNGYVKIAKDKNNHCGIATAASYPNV
Briefly: Inhibition of human Cathepsin V. In short, it runs like this:
as §1

In another series the target is T5, Papain (Carica papaya, UniProt P00784).
T5 sequence (P00784 whole entry): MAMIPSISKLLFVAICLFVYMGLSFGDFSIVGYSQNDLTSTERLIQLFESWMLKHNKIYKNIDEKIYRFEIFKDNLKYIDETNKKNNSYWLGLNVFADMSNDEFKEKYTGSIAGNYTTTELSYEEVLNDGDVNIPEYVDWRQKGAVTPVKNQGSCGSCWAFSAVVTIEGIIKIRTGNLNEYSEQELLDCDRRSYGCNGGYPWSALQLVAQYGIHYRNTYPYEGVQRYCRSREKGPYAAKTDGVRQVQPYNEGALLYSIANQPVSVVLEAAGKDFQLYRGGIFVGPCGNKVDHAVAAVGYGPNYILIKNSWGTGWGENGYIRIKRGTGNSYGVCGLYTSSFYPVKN
Briefly: Inhibition of papaya papain. In short, it runs like this: as §1

For another series, the target named is Cathepsin Z (Homo sapiens, UniProt Q9UBR2). Description: Inhibition of human Cathepsin X/Z. In short, it runs like this: as §1
Sequence of Cathepsin Z (Q9UBR2 whole entry): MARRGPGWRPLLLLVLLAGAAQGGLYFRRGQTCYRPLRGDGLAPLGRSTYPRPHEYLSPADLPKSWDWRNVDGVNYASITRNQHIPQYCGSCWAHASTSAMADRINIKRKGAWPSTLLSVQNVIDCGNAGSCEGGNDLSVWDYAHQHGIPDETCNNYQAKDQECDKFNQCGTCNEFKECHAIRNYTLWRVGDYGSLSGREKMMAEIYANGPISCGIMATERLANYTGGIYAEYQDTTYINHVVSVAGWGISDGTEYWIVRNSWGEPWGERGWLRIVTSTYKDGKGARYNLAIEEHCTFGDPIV
Series [2] addresses Tissue-type plasminogen activator (Homo sapiens, UniProt P00750). Description: Inhibition of human tPA. In short, it runs like this:
as §1

The species named for another series is Mus musculus. Briefly: Toxicity in mouse. Format: organism-based. As to conditions: in vivo.
For the next series, the species on record is Rattus norvegicus. Description: Toxicity in rat. In kind it is organism-based. As to conditions: in vivo.
The next series is filed under the species Canis familiaris. Briefly: Toxicity in dog. In kind it is organism-based, Canis lupus familiaris. As to conditions: in vivo.
The target of series [3] is T1, Cruzipain. Briefly: Inhibition of recombinant Trypanosoma cruzi cruzain after 5 mins by spectrofluorimetric analysis. In short, it runs like this: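 Recombinant cruzain at 4 nM (activated procruzain, anion-exchange purified) in 100 mM sodium acetate pH 5.5, 5 mM DTT, 0.001% Triton X-100. Preincubated 5 min at room temperature with compound in DMSO, then Z-Phe-Arg-AMC 10 μM. Fluorescence rate read at ex 355/em 460 nm; DMSO controls; IC50 by curve fitting.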

The nature of series [4]: Inhibition of recombinant Trypanosoma brucei rhodesain after 5 mins by spectrofluorimetric analysis. In short, it runs like this:
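Recombinant rhodesain, 4 nM, preincubated 5 min at room temperature with compound (DMSO) in 100 mM sodium acetate pH 5.5, 5 mM DTT, 0.001% Triton X-100. Reaction started with 10 μM Z-Phe-Arg-AMC; rate of AMC fluorescence increase read at ex 355/em 460 nm. IC50 from curve fitting; DMSO-only wells as positive control.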

A short description of series [5]: Inhibition of recombinant Trypanosoma brucei cathepsin B after 5 mins by spectrofluorimetric analysis. In short, it runs like this:
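Recombinant TbCatB at 258 nM in 100 mM sodium acetate pH 5.5, 5 mM DTT, 0.001% Triton X-100, preincubated with compound in DMSO for 5 min at room temperature. Z-Phe-Arg-AMC 10 μM added to start. Rate of fluorescence rise read at ex 355/em 460 nm; DMSO control wells; IC50 from curve fitting.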

Series [6] has as its system Trypanosoma cruzi. Description: Antitrypanosomal activity against Trypanosoma cruzi Y trypomastigotes infected in mouse J774 cells at 1 uM after 27 days medium replaced every 48 hrs. Format: functional, organism-based. In short, it runs like this: (§2)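 Irradiated (1000 rad) J774 macrophages plated overnight, infected 2 h with Y strain trypomastigotes, parasites removed, then cultured in RPMI-1640 with compound (n = 3); untreated infected and 10 μM K777 controls per experiment. Medium replaced every 48 h over 27 days; daily phase-contrast microscopy (400×) for free trypomastigotes and host toxicity; cultures kept 14 further days to confirm cure.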

A further series concerns J774. Briefly: Cytotoxicity against mouse J774 cells at 10 uM. Format: cell-based. As to conditions: j774, 10 µM. In short, it runs like this: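 Irradiated (1000 rad) J774 macrophages plated overnight and infected 2 h with Y strain T. cruzi trypomastigotes. After parasite removal, cultured in RPMI-1640 with compound (n = 3), medium changed every 48 h, for 27 days. Toxicity to host cells (granulation, detachment, death) scored daily by phase-contrast microscopy at 400×.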

The subject of series [7] is Trypanosoma cruzi. Briefly: Antitrypanosomal activity against Trypanosoma cruzi Y trypomastigotes infected in mouse J774 cells at 5 uM after 27 days medium replaced every 48 hrs. In kind it is functional, organism-based. In short, it runs like this:
as §2

Sequence of Procathepsin L (P07711 whole entry): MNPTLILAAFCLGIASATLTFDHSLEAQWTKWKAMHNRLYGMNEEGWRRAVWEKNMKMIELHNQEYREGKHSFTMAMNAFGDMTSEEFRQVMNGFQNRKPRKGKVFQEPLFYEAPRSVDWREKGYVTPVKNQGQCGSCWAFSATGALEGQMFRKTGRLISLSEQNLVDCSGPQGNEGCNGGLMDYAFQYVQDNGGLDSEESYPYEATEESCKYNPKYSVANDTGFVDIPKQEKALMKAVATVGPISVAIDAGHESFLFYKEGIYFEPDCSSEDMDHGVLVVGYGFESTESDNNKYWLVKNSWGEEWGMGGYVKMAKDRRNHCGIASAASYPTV
Sequence of Caspase-14 (P31944 6-146 limits assumed): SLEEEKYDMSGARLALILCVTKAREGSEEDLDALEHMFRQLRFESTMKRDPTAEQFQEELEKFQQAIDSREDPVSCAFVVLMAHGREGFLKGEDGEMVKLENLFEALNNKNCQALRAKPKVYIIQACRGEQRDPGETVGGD
Sequence of Caspase-14 (P31944 153-242 limits assumed): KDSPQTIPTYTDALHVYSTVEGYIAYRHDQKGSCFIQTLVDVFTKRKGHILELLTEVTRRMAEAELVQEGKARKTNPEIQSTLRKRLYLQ
Sequence of Caspase-6 (P55212 24-179 limits assumed): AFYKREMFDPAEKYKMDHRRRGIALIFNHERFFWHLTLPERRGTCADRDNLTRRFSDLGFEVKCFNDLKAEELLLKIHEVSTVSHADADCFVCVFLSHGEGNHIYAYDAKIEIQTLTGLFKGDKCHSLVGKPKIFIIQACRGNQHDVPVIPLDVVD
Sequence of Caspase-6 (P55212 194-293 limits assumed): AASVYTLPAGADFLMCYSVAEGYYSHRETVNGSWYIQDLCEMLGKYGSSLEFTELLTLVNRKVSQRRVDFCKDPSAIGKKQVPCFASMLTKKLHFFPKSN
Sequence of Cathepsin S (P25774 whole entry): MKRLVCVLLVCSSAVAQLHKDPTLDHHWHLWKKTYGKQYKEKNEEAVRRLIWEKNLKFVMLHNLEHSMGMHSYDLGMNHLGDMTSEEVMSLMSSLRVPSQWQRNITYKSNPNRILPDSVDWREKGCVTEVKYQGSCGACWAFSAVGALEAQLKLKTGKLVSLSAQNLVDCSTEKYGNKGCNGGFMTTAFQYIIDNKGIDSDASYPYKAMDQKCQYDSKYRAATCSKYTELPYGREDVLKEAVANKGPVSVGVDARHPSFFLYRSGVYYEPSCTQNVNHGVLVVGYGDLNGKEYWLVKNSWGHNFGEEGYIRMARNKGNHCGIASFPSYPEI
Sequence of Tissue-type plasminogen activator (P00750 whole entry): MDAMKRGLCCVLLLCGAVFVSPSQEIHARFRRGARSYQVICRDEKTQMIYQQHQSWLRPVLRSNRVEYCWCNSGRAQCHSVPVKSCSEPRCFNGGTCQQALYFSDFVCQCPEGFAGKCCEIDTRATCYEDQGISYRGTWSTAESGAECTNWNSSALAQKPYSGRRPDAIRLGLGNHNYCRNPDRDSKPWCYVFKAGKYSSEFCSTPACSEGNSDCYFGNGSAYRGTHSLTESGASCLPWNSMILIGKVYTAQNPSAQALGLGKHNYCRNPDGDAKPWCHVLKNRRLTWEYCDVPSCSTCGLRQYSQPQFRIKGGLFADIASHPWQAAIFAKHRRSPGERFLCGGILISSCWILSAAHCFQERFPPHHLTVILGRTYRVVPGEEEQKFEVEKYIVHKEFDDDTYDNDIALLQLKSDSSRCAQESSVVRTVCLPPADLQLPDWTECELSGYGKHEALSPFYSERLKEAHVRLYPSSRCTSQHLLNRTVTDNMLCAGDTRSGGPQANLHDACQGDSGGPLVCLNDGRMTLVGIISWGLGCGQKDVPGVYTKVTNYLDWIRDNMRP

As to `CC(C)CNc1nc(C#N)nc(Nc2ccccc2)n1`, at Cruzipain [1], the IC50 is 0.89 µM.

`N#Cc1nc(Nc2cccc(Cl)c2)nc(NC2CCCC2)n1`: the 50% inhibitory concentration (IC50) against Caspase-6 is 5.13 µM; against Caspase-14 it was 14.1 µM; against Pro-cathepsin H it was 14.5 µM; against Cathepsin K, 0.0174 µM; against Procathepsin L, 0.309 µM; against Cathepsin S it was 6.46 µM. Further, the IC50 against Cathepsin L2 is 0.832 µM; against Papain, 0.513 µM; against Cathepsin Z, 6.46 µM; in series [2], 0.851 µM; at Cruzipain [1] it was 0.079 µM; at Cruzipain [3], 0.002 µM. Also, the IC50 in series [4] is 0.006 µM; in [5], above 100 µM. The Activity entry is “Non-toxic” in the series filed under Mus musculus, “Non-toxic” in the series listed under Rattus norvegicus, “Non-toxic” in the series listed under Canis familiaris and “Toxic” with J774. The result in the series with Trypanosoma cruzi [6] and in the series on Trypanosoma cruzi [7] was inactive.

For `N#Cc1nc(Nc2cccc(-c3ccccc3)c2)nc(NC2CCCC2)n1`, the half-maximal inhibitory concentration (IC50) was 2.24 µM at Cruzipain [1], 0.05 µM at Cruzipain [3], 0.03 µM in [4] and above 10 µM in [5]. The outcome in the series with Trypanosoma cruzi [6] and with Trypanosoma cruzi [7] was inactive. Moreover, the Activity result with J774 was “Toxic”.

For `Cc1cccc(Nc2nc(C#N)nc(NC3CCCC3)n2)c1`, the IC50 at Cruzipain [1] turned out to be 0.126 µM; at Cruzipain [3] it was 0.03 µM; in series [4], 0.05 µM; in series [5], 6 µM. Moreover, the outcome in the series with Trypanosoma cruzi [6] and in the series on Trypanosoma cruzi [7] was inactive. For the same compound, the Activity entry in the series with J774 is on record as “Toxic”.

Turning to `CCNc1nc(C#N)nc2c1ncn2-c1cccc(Cl)c1`, at Cruzipain [1], the half-inhibitory concentration (IC50) was 0.063 µM.

For the compound `N#Cc1nc(Nc2cc(F)cc(F)c2)c2ncn(C3CCCC3)c2n1`, on Cruzipain [1], the IC50 is 0.018 µM.

Take `N#Cc1nc(Nc2cccc([N+](=O)[O-])c2)nc(NC2CCCC2)n1`: the IC50 is 0.063 µM on Cruzipain [1], 0.001 µM at Cruzipain [3], 0.008 µM in series [4] and above 1 µM in series [5].

As to `N#Cc1nc(NCC(F)F)c2ncn(-c3cccc(Cl)c3)c2n1`, the half-maximal inhibitory concentration (IC50) at Cruzipain [1] came out at 0.071 µM.

Turning to `CCOc1nc(C#N)nc(N2CCCCC2)n1`, the IC50 on Cruzipain [3] was 0.09 µM; in series [4], 0.3 µM; in [5], above 1 µM.

Regarding `N#Cc1nc(Nc2cc(Cl)cc(Cl)c2)nc(NC2CCCC2)n1`, the IC50 at Cruzipain [1] is 0.398 µM; on Cruzipain [3], 0.01 µM; in series [4], 0.03 µM; in [5] it was above 10 µM. Further, the outcome in the series on Trypanosoma cruzi [6] and in the series on Trypanosoma cruzi [7] was inactive. Further, in the series with J774, the Activity entry is listed as “Toxic”.

Take `N#Cc1nc(Nc2ccc(F)cc2)nc(NC2CCCC2)n1`: the IC50 at Cruzipain [1] was 0.126 µM; at Cruzipain [3], 0.03 µM; in series [4], 0.04 µM; in series [5] it was above 1 µM.

For the compound `N#Cc1nc(NCC2CC2)nc(Nc2ccccc2)n1`, at Cruzipain [1], the IC50 was 0.89 µM.

`N#Cc1nc(NCCO)nc(Nc2ccccc2)n1`: the half-inhibitory concentration (IC50) at Cruzipain [1] is 1.58 µM.

As to `CC(C)Nc1nc(C#N)nc(Nc2ccccc2)n1`, at Cruzipain [1], the IC50 was found to be 0.89 µM.

With `N#Cc1nc(NC2CCCC2)c2ncn(-c3cc(F)cc(F)c3)c2n1`, the IC50 on Cruzipain [1] was 0.316 µM.

A word on the IC50: it is the concentration needed to halve the response being measured.
